Results reported in article PMC3870048 (Pharmaceutical research, 2013).
Values after ≈ are worked out from the molar mass of the structure shown. Read-outs that look alike come from different tables or passages of the source.

Tests used:
[1] = Donor solution solubility determination; type: physicochemical; settings: saturation solubility in 0.3 M acetate buffer pH 5.0 containing 10% propylene glycol, 32°C
[2] = Stability of codrugs in 0.3 M acetate buffer pH 5.0 at 32°C; type: physicochemical; settings: 0.3 M acetate buffer pH 5.0, 32°C
How it was run: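 Codrug was predissolved in ACN and spiked into prewarmed buffer (<1% ACN). 100 μl aliquots were taken at intervals, quenched with 900 μl ACN and held at -80°C. Analysis was by C18 HPLC-UV with ACN:acidic aqueous (70:30, pH 3.0) mobile phase and standards of 100–10,000 ng/ml. Data were fit to pseudo first-order kinetics; triplicate.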

[3] = In vitro diffusion studies across microneedle-treated skin; type: in vitro ADME, Yucatan miniature pig; settings: skin at end of 48 h diffusion experiment
How it was run: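 Yucatan minipig skin, dermatomed 1.4-1.8 mm, pierced 20 times with a 5-needle array (100 pores per 0.95 cm2 area). Flow-through cells held at 32°C. Donor: 250 μl of excess drug in 0.3 M acetate pH 5.0 with 10% PG. Receiver: pH 7.4 water with 20% ethanol, 1.5 ml/h. At 48 h the permeation area was minced and extracted overnight in 10 ml ACN at 32°C, then analysed by HPLC; n≥3.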

[4] = earlier proof of concept study; cited from earlier work
[5] = in 43% PG, 43% ethanol containing solution; data previously reported; cited from earlier work

| SMILES | Solubility [1] | Pseudo first order rate constant (k) [2] | Stability (approx. half-life) [2] | NTX and DIC (parent drugs) in the skin [3] | formulation half-life [4] | Solubility [5] |
| --- | --- | --- | --- | --- | --- | --- |
| Cl.O=C(Cc1ccccc1Nc1c(Cl)cccc1Cl)Oc1ccc2c3c1O[C@H]1C(=O)CC[C@@]4(O)[C@@H](C2)N(CC2CC2)CC[C@]314 [Codrug I (hydrochloride salt)] | 83.8 ± 15.4 mM |  |  |  |  |  |
| O=C(Cc1ccccc1Nc1c(Cl)cccc1Cl)O[C@@H]1CC[C@@]2(O)[C@H]3Cc4ccc(O)c5c4[C@@]2(CCN3CC2CC2)[C@H]1O5 [Codrug II] |  | 0.0052 days ^−1 | 130.88 ± 4.94 days |  |  |  |
| O=C(Cc1ccccc1Nc1c(Cl)cccc1Cl)Oc1ccc2c3c1O[C@H]1C(=O)CC[C@@]4(O)[C@@H](C2)N(CC2CC2)CC[C@]314 [Codrug I] |  | 0.0803 days ^−1 | 8.72 ± 1.05 days | quantifiable | 96 to 120 h | 7.23 mM (≈ 4480 µg/mL) |
